Rows were chosen to be rich in hits. Some 3.2% of all compounds tested hit in one or more screens of this group.
PLK1 kinase inh = blocks human PLK1 kinase activity | P53350 | recombinant PLK1 kinase, TR-FRET peptide phosphorylation | inhibition, % at 10 µM | 0.53% of 97,000 active | AID 619;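 active = inhibition of 50% or more in the single-concentration screen; inactive = inhibition below 50%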
Plk1 PBD FP = blocks phosphopeptide binding to human Plk1 polo box domain; P53350; Plk1 PBD phosphopeptide binding, fluorescence polarization; inhibition, %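 (tested at about 20 µM)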; 0.13% of 97,000 active; AID 693; in the data active = inhibition above about 34%, passing the limit was not always enough
Rev-RRE block = inhibitors of HIV-1 Rev-RRE RNA interaction. P05866. Rev peptide-RRE RNA binding, FRET. inhibition, % at 8 µM. 0.79% of 97,000 active;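 active = inhibition above the screen-wide mean plus 3 SD, cut at about 35% in these data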
Target sequence (P05866 whole entry, looked up): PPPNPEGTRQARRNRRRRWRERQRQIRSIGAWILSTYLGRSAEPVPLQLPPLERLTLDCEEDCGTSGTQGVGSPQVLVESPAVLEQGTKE
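Assay system: labelled RRE RNA duplex and labelled Rev peptide / Medium: HEPES pH 7.5 salt buffer with EDTA / Reagent: labelled Rev peptide / Schedule: 5 + 15 min at 25 °C / Signal: FRET, excitation 480 nm, emission 540 nm donor and 671 nm acceptor / Benchmarks: DMSO and neomycin B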
FAK blocker = blocks human focal adhesion kinase activity; inhibition, %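 (tested at 7 µM)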; Q05397; biochemical FAK kinase activity assay; AID 727; 0.84% of 97,000 active; in the data active = inhibition above about 19%
DAT uptake mod = changed human dopamine transporter uptake under cocaine IC80; Q01959; LLC-PK1 hDAT cells, [14C]-dopamine uptake with cocaine IC80; actives deviate in either direction; B-score at 10 µM; 1.3% of 110,000 active;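 active = Z score or B-score, a plate-position-corrected score, falls beyond the plate's 99.7% confidence bounds, in either direction; inactive = both scores lie inside the 99.7% bounds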
Target sequence (Q01959 whole entry, looked up): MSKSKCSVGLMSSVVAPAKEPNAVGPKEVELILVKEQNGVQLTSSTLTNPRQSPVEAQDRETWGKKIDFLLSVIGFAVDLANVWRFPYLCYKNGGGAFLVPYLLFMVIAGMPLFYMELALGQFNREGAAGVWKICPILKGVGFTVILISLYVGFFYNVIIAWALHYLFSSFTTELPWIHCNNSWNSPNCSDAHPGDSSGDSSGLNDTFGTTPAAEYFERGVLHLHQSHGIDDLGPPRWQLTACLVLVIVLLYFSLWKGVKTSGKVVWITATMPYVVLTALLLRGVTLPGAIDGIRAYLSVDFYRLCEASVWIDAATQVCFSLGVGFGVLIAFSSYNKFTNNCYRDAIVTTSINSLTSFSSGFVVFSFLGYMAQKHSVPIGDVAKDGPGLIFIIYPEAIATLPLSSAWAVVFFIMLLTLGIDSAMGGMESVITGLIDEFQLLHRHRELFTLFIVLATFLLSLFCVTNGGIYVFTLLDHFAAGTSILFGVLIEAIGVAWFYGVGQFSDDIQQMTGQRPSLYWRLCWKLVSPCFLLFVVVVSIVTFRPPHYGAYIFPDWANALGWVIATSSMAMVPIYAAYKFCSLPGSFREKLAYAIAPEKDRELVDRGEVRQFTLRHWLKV
EphB4 antag = blocks human EphB4 binding to ephrin-B2; P54760; EphB4 LBD / TNYL-RAW-Alexa532 peptide, fluorescence polarization; inhibition, % at 7 µM; 0.15% of 97,000 active;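 active = inhibition above the screen-wide mean inhibition plus 3 SD, cut at about 15% in these data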
PLK1 inh conf = PLK1 (human) kinase inhibition, confirmed; 20% of 210 active; recombinant PLK1 kinase, TR-FRET peptide phosphorylation; shares compounds with PLK1 kinase inh; inhibition, % at 10 µM;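 active = inhibition at or above 50% in each of two repeat confirmation tests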
Plk1 interf = interferes with the Plk1 assay readout, not true inhibition. inhibition (interference), % at 10 µM. 210 tested, under 10 active. Plk1 TR-FRET assay interference, compound added post-reaction. shares compounds with PLK1 kinase inh;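 active = both duplicate runs show 50% or greater inhibition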
Of the large screens only hits and unclear results are named; the others gave an inactive call (follow-up assays come after a bar, where shown).

CCOC(=O)CNC(=O)Cn1cnc2ccc(S(=O)(=O)N3CCC(C)CC3)cc2c1=O	none
CCc1ccccc1N1CC23C=CC(O2)C(C(=O)OCC(C)C)C3C1=O (stereo unspecified)	PLK1 kinase inh 72 | PLK1 inh conf inactive | Plk1 interf inactive
CCN(CC)c1ccc2cc(NC(=O)CCC(=O)O)c(=O)oc2c1	none (no result: PLK1 kinase inh, Plk1 PBD FP, Rev-RRE block, FAK blocker, EphB4 antag)
CC(NS(=O)(=O)c1ccccc1)C(c1cccs1)N1CCN(C)CC1 (stereo unspecified)	none
Cc1ccc(-c2nn(C)c(=O)c3ccccc23)cc1CNC(=O)Cn1nc(-c2ccccc2)c2ccccc2c1=O	none (no result: DAT uptake mod)
c1ccc(-c2noc(CN3CCN(c4ccccc4)CC3)n2)cc1	PLK1 kinase inh 73 | PLK1 inh conf inactive | Plk1 interf inactive
CN(C)c1ccc(C(=S)NCc2ccco2)cc1	none
O=C(CSc1nc2ncc(Br)cc2[nH]1)Nc1ccc2c(c1)OCO2	PLK1 kinase inh 70 | PLK1 inh conf inactive | Plk1 interf inactive
Nc1[nH]ncc1N=Nc1ccc(Cl)cc1	PLK1 kinase inh 83 | PLK1 inh conf 75 | Plk1 interf inactive
COC(=O)c1c(-c2ccc(Br)cc2)noc1N	PLK1 kinase inh 77 | PLK1 inh conf 63 | Plk1 interf inactive
Cc1onc(COc2ccccc2O)c1Br	none
O=C(Nc1ccccc1)Nc1nccs1	PLK1 kinase inh 93 | PLK1 inh conf inactive | Plk1 interf inactive
CCCCC(=O)N1C/C=C\C(c2ccc(OC)cc2)N(Cc2ccc(F)cc2)C(=O)C1 (stereo unspecified)	none (no result: PLK1 kinase inh, Plk1 PBD FP, Rev-RRE block, FAK blocker, EphB4 antag)
O=C(CNS(=O)(=O)c1ccc2ccccc2c1)OCc1nnc(-c2ccccc2)o1	none
COc1cccc(-c2nc(CS(=O)CC(=O)NCc3ccccc3)c(C)o2)c1 (stereo unspecified)	PLK1 kinase inh 72 | PLK1 inh conf inactive | Plk1 interf inactive
Cc1ccc(C)c(NC(=S)NCc2cccn2C)c1	none (no result: DAT uptake mod)
Cc1ccc(C(=O)O)cc1S(=O)(=O)N1CCSCC1	PLK1 kinase inh 82, DAT uptake mod -9.1 | PLK1 inh conf inactive | Plk1 interf inactive
C=CCc1cc(C)ccc1OCCn1ccnc1	PLK1 kinase inh 86 | PLK1 inh conf inactive | Plk1 interf inactive
CCOC(=O)COc1ccsc1C(=O)OC	none
COc1ccc(N2Nc3n[nH]c(N)c3N2)cc1	PLK1 kinase inh 80 | PLK1 inh conf 74 | Plk1 interf inactive
COc1ccccc1Nc1ncnc2nc[nH]c12	PLK1 kinase inh 84 | PLK1 inh conf 79 | Plk1 interf inactive
O=C(NCc1ccc2c(c1)OCO2)c1ccc(CS(=O)(=O)c2ccc(Br)cc2)o1	PLK1 kinase inh 76 | PLK1 inh conf inactive | Plk1 interf inactive
CC(C)(C)NC(=O)CC(c1ccccc1)c1ccccc1O (stereo unspecified)	none
CC1=C(C(=O)OC(C)C)C(c2cccnc2)n2ncnc2N1 (stereo unspecified)	PLK1 kinase inh 83 | PLK1 inh conf inactive | Plk1 interf inactive
CCOCCCNS(=O)(=O)c1ccc(NC(=O)N2c3ccccc3Sc3ccccc32)cc1	none
CC(C)n1c(SCc2ccccc2F)nc2c1c(=O)n(C)c(=O)n2C	PLK1 kinase inh 78 | PLK1 inh conf inactive | Plk1 interf inactive
CCCNc1cc(C)c(C#N)c2nc3ccccc3n12	none
Cc1ccc(NC(=O)CSc2nc3nc(C)cc(C)c3c(=O)[nH]2)cc1	PLK1 kinase inh 73 | PLK1 inh conf inactive | Plk1 interf inactive
COc1ccccc1N(C(=O)c1snc(C(N)=O)c1N)C(C(=O)NCCC(C)C)c1ccco1 (stereo unspecified)	none
c1ccc(CSc2nnc(-c3sccc3-n3cccc3)o2)cc1	none
CC(=O)c1cccc(NC(=O)c2cnn3ccccc23)c1	PLK1 kinase inh 80 | PLK1 inh conf inactive | Plk1 interf inactive
COc1ccc2ccc3c(c2c1)N=CC1(O3)N(C)c2ccccc2C1(C)C (stereo unspecified)	none
CCN1CCN(CC(=O)Nc2ccc3c(c2)OCCO3)C(=O)C1=O	PLK1 kinase inh 73 | PLK1 inh conf inactive | Plk1 interf inactive
Cc1cc(N2C(=O)C(O)=C(C(=O)c3ccco3)C2c2ccc(O)cc2)no1 (stereo unspecified)	none (no result: DAT uptake mod)
CC(C)CC(CO)N1CCN(C(=O)c2ccc(Cl)c(Cl)c2)CCC1=O (stereo unspecified)	none (no result: PLK1 kinase inh, Plk1 PBD FP, Rev-RRE block, FAK blocker, EphB4 antag)
CC1(C)CC(=O)c2sc(NC(=O)C3CC3)nc2C1	PLK1 kinase inh 75 | PLK1 inh conf inactive | Plk1 interf inactive
O=C(CCC(=O)c1ccc(Cl)cc1)OCC(=O)c1ccccc1	PLK1 kinase inh 126 | PLK1 inh conf inactive | Plk1 interf inactive
CCC(C)(C)NC(=O)C(c1ccco1)N(C(=O)CNC(=O)c1cccs1)c1cccnc1 (stereo unspecified)	PLK1 kinase inh 109, DAT uptake mod -8.2 | PLK1 inh conf inactive | Plk1 interf inactive
COc1cccc(NC(=O)CN2C(=O)COc3ccc(Cl)cc32)c1	PLK1 kinase inh 76 | PLK1 inh conf inactive | Plk1 interf inactive
N#Cc1c(-n2ccnc2)cccc1-n1ccnc1	none
CCOc1c(Br)ccc2c1sc1nc[nH]c(=O)c12	PLK1 kinase inh 76 | PLK1 inh conf 68 | Plk1 interf inactive
CC1CCN(CC(C)OC(=O)c2ccc3c(c2)OCCO3)CC1 (stereo unspecified)	PLK1 kinase inh 70 | PLK1 inh conf inactive | Plk1 interf inactive
C/C(O)=C\c1nc2ccccc2oc1=O	PLK1 kinase inh 124 | PLK1 inh conf inactive | Plk1 interf inactive
Cc1ccc(C(=O)O)cc1S(=O)(=O)N1CCOCC1	none
COc1cc(/C=N/NC(=O)c2sc(N)c(C#N)c2C)ccc1O	none
NC1(N)OC(CN2C(=O)c3ccccc3C2=O)CS1 (stereo unspecified)	PLK1 kinase inh 116 | PLK1 inh conf inactive | Plk1 interf inactive
CCOC(=O)C1=C(C)N(CC(C)C)C(=O)/C1=C\c1ccc(OCC(=O)Nc2ccccc2)cc1	none
Cc1ccc(-c2noc(CN(C(=O)Cc3ccccc3)C(C)C)n2)cc1	none
Cc1ccccc1NC(=O)c1ccc(S(=O)(=O)N(C)C)cc1	PLK1 kinase inh 72 | PLK1 inh conf inactive | Plk1 interf inactive
O=C(Nc1cnn(Cc2ccc(Cl)c(Cl)c2)c1)C12CC3CC(CC(C3)C1)C2	none
Cc1ccc(Cl)cc1N1CCN(C(=O)C2CCN(c3nnc(-n4cccc4)s3)CC2)CC1	none (no result: PLK1 kinase inh, Plk1 PBD FP, Rev-RRE block, FAK blocker, EphB4 antag)
CCCCNCc1cc(Br)c(OCC(=O)N2CCOCC2)c(OC)c1	PLK1 kinase inh 125 | PLK1 inh conf inactive | Plk1 interf inactive
COc1ccc(N2CC(C(=O)NC3CC(C)(C)NC(C)(C)C3)CC2=O)cc1 (stereo unspecified)	PLK1 kinase inh 70 | PLK1 inh conf inactive | Plk1 interf inactive
Cc1cc2c(=O)[nH]cnc2s1	none

Screening data (PubChem BioAssay)
